Measurements published in ChEMBL document CHEMBL3352193, “Synthesis of novel substituted purine derivatives and identification of the cell death mechanism” (Eur J Med Chem, 2015).
Activity calls are given as the source filed them. The rule behind the calls is not given here.

Tests used:
Huh-7 [1] = assay: Cytotoxicity against human HuH7 cells at 2.5 to 40 uM after 72 hrs by SRB assay; type: functional, cell-based
How it was run: (§1)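 SRB screen. Cells seeded at 2000–10,000/well and treated next day for 72 h with 40, 20, 10, 5 and 2.5 µM (DMSO under 1%). TCA fixation, 0.4% SRB staining, Tris solubilization, absorbance at 515 nm. Growth inhibition calculated relative to DMSO-only wells. IC50 derived from the five-concentration inhibition percentages.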

HCT-116 = assay: Cytotoxicity against human HCT116 cells at 2.5 to 40 uM after 72 hrs by SRB assay; type: functional, cell-based; how it was run: as §1
T47D [2] = assay: Cytotoxicity against human T47D cells at 2.5 to 40 uM after 72 hrs by SRB assay; type: functional, cell-based; how it was run: as §1
[3] = Cytotoxicity against human HuH7 cells after 72 hrs by SRB assay; type: functional, cell-based; details: Huh-7, 72 h
How it was run: (§2)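 Sulforhodamine B assay. Cells seeded at 2000–10,000/well and treated the next day in triplicate with ten concentrations (DMSO vehicle, under 1% final) for 24, 48 or 72 h at 37 °C, 5% CO2. Fixed with ice-cold TCA for 1 h at 4 °C, stained with 0.4% SRB in 1% acetic acid, dye solubilized in 10 mM Tris base, A515 read. % inhibition = 100 × (1 − OD drug/OD DMSO). IC50 taken from dose–response curves.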

[4] = Cytotoxicity against human HCT116 cells after 72 hrs by SRB assay; type: functional, cell-based; details: HCT-116, 72 h; how it was run: as §1
T47D [5] = assay: Cytotoxicity against human T47D cells after 72 hrs by SRB assay; type: functional, cell-based
HepG2 = assay: Cytotoxicity against human HepG2 cells after 72 hrs by SRB assay; type: functional, cell-based; details: HepG2, 72 h; how it was run: as §2
[6] = Cytotoxicity against human Hep3B cells after 72 hrs by SRB assay; type: functional, cell-based, Hep 3B2
How it was run: (§3)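 Liver cancer cell panel, SRB assay after 72 h exposure to ten concentrations (DMSO vehicle under 1%). TCA-fixed, SRB-stained, absorbance at 515 nm. Percent cell death calculated against DMSO-only wells, and IC50 read from dose–response curves.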

PLC = assay: Cytotoxicity against human PLC cells after 72 hrs by SRB assay; type: functional, cell-based; how it was run: as §3
[7] = Cytotoxicity against human SKHEP1 cells after 72 hrs by SRB assay; type: functional, cell-based; details: SK-HEP1, 72 h; how it was run: as §3
[8] = Cytotoxicity against human Mahlavu cells after 72 hrs by SRB assay; type: functional, cell-based; how it was run: as §2
[9] = Cytotoxicity against human FOCUS cells after 72 hrs by SRB assay; type: functional, cell-based; how it was run: as §2
[10] = Cytotoxicity against human SNU182 cells after 72 hrs by SRB assay; type: functional, cell-based; details: SNU-182, 72 h; how it was run: as §3
[11] = Cytotoxicity against human SNU475 cells after 72 hrs by SRB assay; type: functional, cell-based, SNU-475; details: Homo sapiens, SNU-475, 72 h; read-out: IC50; how it was run: as §3
Huh-7 [12] = assay: Cytotoxicity against human HuH7 cells assessed as condensed apoptotic nuclei after 72 hrs by Hoechst […] staining-based fluorescence microscopy; type: functional, cell-based
FOCUS = assay: Cytotoxicity against human FOCUS cells assessed as condensed apoptotic nuclei after 72 hrs by Hoechst […] staining-based fluorescence microscopy; type: functional, cell-based
Mahlavu [13] = assay: Induction of apoptosis in human Mahlavu cells assessed as PARP cleavage at IC50 after 72 hrs by Western blotting analysis; type: functional, cell-based
Mahlavu [14] = assay: Induction of […] in human Mahlavu cells assessed as PARP cleavage at IC50 after 72 hrs by Western blotting analysis; type: functional, cell-based
Mahlavu [15] = assay: Induction of apoptosis in human Mahlavu cells assessed as Bcl2 expression at IC50 after 72 hrs by Western blotting analysis; type: functional, cell-based
Mahlavu [16] = assay: Induction of apoptosis in human Mahlavu cells assessed as total cytochrome c level at IC50 after 72 hrs by Western blotting analysis; type: functional, cell-based
Huh-7 [17] = assay: Reduction in intrinsic cellular ATP consumption in human HuH7 cells at IC50 after 24 hrs by bioluminescence assay; type: functional, cell-based
How it was run: (§4)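 Cells treated for 24 h, with staurosporine as positive control and DMSO-only controls. 20 µg lysate protein in kinase buffer (40 mM Tris-HCl pH 7.6, 20 mM MgCl2, 0.1 mg/ml BSA), no exogenous ATP added. Luciferase ATP-detection reagent added, 10 min in the dark at room temperature, then luminescence read. Higher signal taken as reduced ATP consumption.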

Mahlavu [18] = assay: Reduction in intrinsic cellular ATP consumption in human Mahlavu cells at IC50 after 24 hrs by bioluminescence assay; type: functional, cell-based; how it was run: as §4

Compound	inhibition (Huh-7 [1])	inhibition (HCT-116)	inhibition (T47D [2])	IC50 [3]	IC50 [4]	IC50 (T47D [5])	also measured
c1ccc(CN2CCC(Nc3ncnc4[nH]cnc34)CC2)cc1	inactive	inactive	inactive	–	–	–	–
CN1CCN(NCCn2cnc3c(N)ncnc32)CC1	inactive	inactive	inactive	–	–	–	–
C1=CC(CCNc2ncnc3[nH]cnc23)CCC1 (stereo not drawn)	–	–	–	14.2 µM	12.9 µM	40.3 µM	–
Nc1ncnc2c1ncn2CCNCCN1CCOCC1	inactive	inactive	inactive	–	–	–	–
CCOC(=O)Cn1cnc2c(NCc3ccc(Cl)cc3Cl)ncnc21	inactive	inactive	–	–	–	99.9 µM	–
CCOC(=O)Cn1cnc2c(N3CCN(c4ccc(C(F)(F)F)cc4)CC3)ncnc21	–	–	inactive	53.3 µM	72.4 µM	–	–
Cc1ccc(S(=O)(=O)n2cnc3c(N4CCC(C)CC4)ncnc32)cc1	–	–	–	17.8 µM	14.6 µM	22.5 µM	–
Nc1ncnc2c1ncn2CCNCCNc1ccccc1	inactive	inactive	inactive	–	–	–	–
OCCN1CCN(c2[nH]cnc3ncnc2-3)CC1	inactive	inactive	inactive	–	–	–	–
Cc1ccc(S(=O)(=O)n2cnc3c(NCc4ccc(Cl)cc4Cl)ncnc32)cc1	–	–	–	26.9 µM	28.1 µM	47.6 µM	–
O=CN1CCN(c2ncnc3[nH]cnc23)CC1	inactive	inactive	inactive	–	–	–	–
Fc1ccc(CNc2ncnc3[nH]cnc23)c(F)c1	inactive	inactive	inactive	–	–	–	–
FC(F)(F)c1ccc(N2CCN(c3ncnc4[nH]cnc34)CC2)cc1	–	–	–	3.2 µM	5.1 µM	39.4 µM	IC50 (HepG2): 3.7 µM; IC50 [6]: 6.7 µM; IC50 (PLC): 10.5 µM; IC50 [7]: 4.9 µM; IC50 [8]: 2.3 µM; IC50 [9]: 2.9 µM; IC50 [10]: 55.4 µM; IC50 [11]: 9.6 µM; Activity (Huh-7 [12]): Active; Activity (FOCUS): Active; Activity (Mahlavu [13]): inactive; Activity (Mahlavu [14]): inactive; Activity (Mahlavu [15]): inactive; Activity (Mahlavu [16]): inactive; Activity (Huh-7 [17]): Active; Activity (Mahlavu [18]): Active
CC1CCN(c2ncnc3[nH]cnc23)CC1	inactive	inactive	inactive	–	–	–	–
COc1ccc(CNc2ncnc3c2ncn3S(=O)(=O)c2ccc(C)cc2)cc1	inactive	inactive	inactive	–	–	–	–
CC1CCN(c2ncnc3c2ncn3C2CCCC2)CC1	–	–	–	17.4 µM	16.6 µM	21 µM	–
c1ccc(NCCNc2ncnc3[nH]cnc23)cc1	inactive	–	inactive	–	132 µM	–	–
FC(F)(F)c1cccc(CNc2ncnc3[nH]cnc23)c1	–	–	inactive	68.3 µM	102 µM	–	–
OC[C@H]1O[C@@H](n2cnc3c2N=CNC[C@H]3O)C[C@@H]1O	inactive	inactive	inactive	–	–	–	–
Nc1nc(Cl)nc2c1ncn2[C@H]1C[C@H](O)[C@@H](CO)O1 [CLADRIBINE]	–	–	–	1.8 µM	0.3 µM	0.7 µM	–

Compound	inhibition (Huh-7 [1])	inhibition (HCT-116)	inhibition (T47D [2])	IC50 [3]	IC50 [4]	IC50 (T47D [5])	also measured
Nc1ncnc2c1ncn2CCN1CCN(CCO)CC1	inactive	inactive	inactive	–	–	–	–
Cc1ccc(S(=O)(=O)n2cnc3c(Cl)ncnc32)cc1	–	–	–	20.8 µM	22.8 µM	13.9 µM	–
CCOC(=O)Cn1cnc2c(N3CCN(CCO)CC3)ncnc21	inactive	inactive	inactive	–	–	–	–
Cc1ccc(S(=O)(=O)n2cnc3c(N4CCN(c5ccc(C(F)(F)F)cc5)CC4)ncnc32)cc1	–	–	–	1.4 µM	4.5 µM	42.7 µM	IC50 (HepG2): 1.2 µM; IC50 [6]: 2.9 µM; IC50 (PLC): 3.7 µM; IC50 [7]: 1.7 µM; IC50 [8]: 1 µM; IC50 [9]: 1 µM; IC50 [10]: 8.4 µM; IC50 [11]: 5.4 µM; Activity (Huh-7 [12]): Active; Activity (FOCUS): Active; Activity (Mahlavu [13]): inactive; Activity (Mahlavu [14]): inactive; Activity (Mahlavu [15]): inactive; Activity (Mahlavu [16]): inactive; Activity (Huh-7 [17]): Active; Activity (Mahlavu [18]): Active
OCCNc1ncnc2[nH]cnc12	inactive	inactive	inactive	–	–	–	–
CCOC(=O)Cn1cnc2c(NCc3cccc(C(F)(F)F)c3)ncnc21	inactive	–	inactive	–	> 200 µM	–	–
Nc1nc(F)nc2c1ncn2[C@@H]1O[C@H](CO)[C@@H](O)[C@@H]1O [FLUDARABINE]	–	–	–	60.1 µM	6.6 µM	46.2 µM	–
Cc1ccc(S(=O)(=O)n2cnc3c(NCc4ccc(F)cc4F)ncnc32)cc1	inactive	inactive	–	–	–	116 µM	–
O=c1[nH]cc(F)c(=O)[nH]1 [FLUOROURACIL]	–	–	–	–	6 µM	7.9 µM	–
CC(C)NCCNCCn1cnc2c(N)ncnc21	inactive	inactive	inactive	–	–	–	–
Cc1ccc(S(=O)(=O)n2cnc3c(NCCC4C=CCCC4)ncnc32)cc1 (stereo not drawn)	–	–	–	9.4 µM	8.7 µM	34.5 µM	–
COc1ccc(CNc2ncnc3[nH]cnc23)cc1	inactive	–	inactive	–	86.6 µM	–	–
c1nc(NC2CC2)c2nc[nH]c2n1	inactive	inactive	inactive	–	–	–	–
Nc1ncnc2c1ncn2CCNCCN1CCCC1	inactive	inactive	inactive	–	–	–	–
Cc1ccc(S(=O)(=O)n2cnc3c(NC4CC4)ncnc32)cc1	inactive	inactive	inactive	–	–	–	–
Clc1ccc(CNc2ncnc3[nH]cnc23)c(Cl)c1	inactive	inactive	–	–	–	147 µM	–
Nc1ncnc2c1ncn2CCN1CCN(CCN2CCOCC2)CC1	inactive	inactive	inactive	–	–	–	–
CCNCCNCCn1cnc2c(N)ncnc21	inactive	inactive	inactive	–	–	–	–
CN(C)CCNCCn1cnc2c(N)ncnc21	inactive	inactive	inactive	–	–	–	–
